From article PMC10157846 (ACS Omega, 2023)
pIC50: −log10 of the molar value.

Assays:
[1] = test system: human constitutive 20S proteasome; assay: Small peptide; assay type: biochemical; details: for max fold increase, chymotrypsin-like site: Suc-LLVY-AMC; for max fold increase, caspase-like site: Z-LLE-AMC
How it was run: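 Human constitutive 20S proteasome (1 nM) in 38 mM Tris-HCl, 100 mM NaCl, pH 7.8 was preincubated with compound (8-point, 1.25–80 μM) at 37 °C. AMC substrates were added alone (final Suc-LLVY-AMC 20 µM, Z-LLE-AMC 20 µM, Boc-LRR-AMC 40 μM) or combined (6.67 μM each final). Fluorescence (380/460 nm) was read over 1 h at 37 °C. Hydrolysis rate was expressed as fold change versus vehicle.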

[2] = test system: GFP-ODC; assay: Cellular degradation of GFP-ODC; assay type: cell-based, human; details: 16 h, HEK-293T stably expressing GFP-ODC
How it was run: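 HEK-293T stably expressing GFP-ODC were grown to 80% confluency in 60 mm plates and treated 16 h with compound or DMSO. Controls: 5 μM bortezomib, 20 μM chlorpromazine. Cells were pelleted, PBS-washed and lysed in RIPA with protease inhibitors (20 min on ice). Western blot followed; only the full-length 75 kDa GFP-ODC band was quantified, in triplicate.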

[3] = test system: 26S proteasome; assay: Small peptide; assay type: biochemical; details: only at the highest concentration
[4] = test system: GFP-ODC; assay: Cell-based GFP-ODC AlphaLISA; parameters: species or system human; details: for pIC50: Homo sapiens, HEK-293T, read-out: IC50 of the AlphaLISA signal; for reduction of the GFP-ODC AlphaLISA signal: 8-point titration, fresh powder stocks
How it was run: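 HEK-293T cells stably expressing GFP-ODC, from a flow-sorted medium-GFP expressor pool, were plated at 10,000 cells/well in phenol red-free DMEM and dosed with compound or DMSO at plating. Cells were lysed in Surefire lysis buffer with shaking for 30 min at RT. Biotinylated anti-ODC plus anti-GFP acceptor bead (10× mix) went on for 1 h in the dark, then streptavidin donor bead for 30 min. Alpha signal read. Wells without anti-ODC served as negative control.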

[5] = Cell viability, parallel CellTiter-Glo assay; assay type: cell-based, human; details: human, HEK-293T cells stably expressing GFP-ODC
[6] = test system: K48 ubiquitin; assay: Cellular K48 ubiquitin levels; assay type: cell-based, human; details: same cell lysates as the GFP-ODC western blot
[7] = test system: purified human 20S proteasome; assay: In vitro degradation of α-synuclein by purified 20S proteasome; assay type: biochemical; details: 3 h, compared to untreated proteasome
How it was run: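 Purified human 20S proteasome in 50 mM HEPES, 5 mM DTT, pH 7.2 was preincubated with compound or DMSO for 45 min at 37 °C. Purified α-synuclein was then added and incubated 3 h at 37 °C; final reaction was 0.3 μM α-synuclein and 10 nM proteasome. GAPDH (0.5 μM) was added as loading control. α-Synuclein remaining was quantified by western blot versus DMSO.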

[8] = test system: HEK-293T cells; assay: Cell viability, parallel CellTiter-Glo assay; assay type: cell-based, human; details: HEK-293T cells stably expressing GFP-ODC, 8-point titration
[9] = Solubility observed in the AlphaLISA dose response; assay type: physicochemical; details: at higher concentrations of the dose response
[10] = test system: EGFR; details: read-out: IC50 for EGFR tyrosine kinase inhibition; reported value; cited from earlier work
[11] = combination of the three fluorogenic peptide probes

## CN(C)CCCN1c2ccccc2Sc2ccc(Cl)cc21 [CPZ, chlorpromazine]
[1]; [11]
  overall max fold increase of 20S proteasome activity: 6.3 fold
[1]; individual fluorogenic peptide substrates
  catalytic sites of the 20S proteasome activated: only activated the chymotrypsin-like site
[2]; 20 μM compound
  full-length GFP-ODC remaining: 97%
[3]
  activation of the 26S proteasome: 2 fold

## CCN(CC)CCNc1ccc(CO)c2sc3ccccc3c(=O)c12 [Hycanthone]
[4]
  pIC50: 4.82
[5]
  CC50: 69.7 µM

## CCN(CC)CCCC(C)Nc1c2ccc(Cl)cc2nc2ccc(OC)cc12 (centres unmarked) [Quinacrine]
[4]
  pIC50: 5.32

## CC(C)C[C@H]1C(=O)N2CCC[C@H]2[C@]2(O)O[C@](NC(=O)[C@@H]3C=C4c5cccc6[nH]c(Br)c(c56)C[C@H]4N(C)C3)(C(C)C)C(=O)N12 [bromocriptine]
[4]
  reduction of the GFP-ODC AlphaLISA signal: did not reduce the AlphaLISA signal below 50% (Figure S2) or did not reduce the AlphaLISA signal without significant cell death

## C#Cc1cccc(Nc2ncnc3cc(OCCOC)c(OCCOC)cc23)c1 [erlotinib]
[1]; Boc-LRR-AMC
  max fold increase, trypsin-like site: 5.9 fold
[1]
  max fold increase, chymotrypsin-like site: 5.1 fold
  max fold increase, caspase-like site: 3.1 fold
[1]; [11]
  overall max fold increase of 20S proteasome activity: 5.7 fold
[1]; combination of the three fluorogenic peptide probes, 1 nM 20S
  EC200, concentration at which the rate of proteolysis was doubled compared to the vehicle control: 12 µM
[6]
  effect on K48 ubiquitin / levels of ubiquitinylated proteins: no impact on the levels of ubiquitinylated proteins
[4]
  pIC50: 5.27
[7]; 10 μM compound
  α-synuclein remaining: 68%
[7]; 20 μM compound
  α-synuclein remaining: 48%
[2]; 10 μM compound
  full-length GFP-ODC remaining: 34%
[2]; 20 μM compound
  full-length GFP-ODC remaining: 16%
[3]
  activation of the 26S proteasome: 2.5- to 3 fold
[8]
  cell cytotoxicity: no significant cell cytotoxicity
[9]
  solubility: poor solubility at higher concentrations
[10]
  pIC50: 8.70

## CNCCC(Oc1ccc(C(F)(F)F)cc1)c1ccccc1 (centres unmarked) [fluoxetine]
[4]
  reduction of the GFP-ODC AlphaLISA signal: did not reduce the AlphaLISA signal below 50% (Figure S2) or did not reduce the AlphaLISA signal without significant cell death

## COC(=O)C[C@](O)(CCCC(C)(C)O)C(=O)O[C@@H]1C(OC)=C[C@]23CCCN2CCc2cc4c(cc2[C@H]13)OCO4 [homoharringtonine]
[4]
  reduction of the GFP-ODC AlphaLISA signal: significantly decreased the AlphaLISA signal but not in a dose-dependent manner

## O=C(N/N=C/c1ccc([N+](=O)[O-])o1)c1ccc(O)cc1 [nifuroxazide]
[8]
  cell cytotoxicity: low cytotoxicity

## COc1cc2nc(N3CCN(C(=O)c4ccco4)CC3)nc(N)c2cc1OC [prazosin]
[1]
  max fold increase, chymotrypsin-like site: 3.5 fold
  max fold increase, caspase-like site: 5.8 fold
[1]; [11]
  overall max fold increase of 20S proteasome activity: 4.5 fold
[4]
  reduction of the GFP-ODC AlphaLISA signal: did not reduce the AlphaLISA signal below 50% (Figure S2) or did not reduce the AlphaLISA signal without significant cell death
[2]; 20 μM compound
  full-length GFP-ODC remaining: 84%
[3]
  activation of the 26S proteasome: 2.5- to 3 fold

## CC(=O)S[C@@H]1CC2=CC(=O)CC[C@]2(C)[C@H]2CC[C@@]3(C)[C@@H](CC[C@@]34CCC(=O)O4)[C@H]12 [spironolactone]
[8]
  cell cytotoxicity: low cytotoxicity

## CN1CCN(CC/C=C2/c3ccccc3Sc3ccc(S(=O)(=O)N(C)C)cc32)CC1 [thiothixene]
[4]
  reduction of the GFP-ODC AlphaLISA signal: did not reduce the AlphaLISA signal below 50% (Figure S2) or did not reduce the AlphaLISA signal without significant cell death

## CC(C)[C@]12O[C@H]1[C@@H]1O[C@]13[C@]1(O[C@H]1C[C@H]1C4=C(CC[C@@]13C)C(=O)OC4)[C@@H]2O [triptolide]
[4]
  reduction of the GFP-ODC AlphaLISA signal: significantly decreased the AlphaLISA signal but not in a dose-dependent manner
